# An excerpt weighted towards active compounds, which were near 1.9% of everything screened.
# NPY-Y1 PAM-ag = potentiates or activates human NPY-Y1 receptor | P25929 | NPY-Y1 expressing cells, potentiator/agonist activation | activation, % at 3.6 µM | 0.37% of 220,000 active; in the data active = activation above about 33%, passing the limit was not always enough;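 also: cells stimulated with NPY at EC10 then isoproterenol at EC100; 0% = low agonist plus stimulus and 100% = saturating agonist plus stimulus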
# NPY Y1 blocker = blocks the human neuropeptide Y Y1 receptor; P25929; HEK293-CNG Y1 cells, membrane potential fluorescence; NPY at EC95, then isoproterenol; AID 1040; 1% of 200,000 active; inhibition, % at 3.6 µM;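 active = inhibition above the campaign mean inhibition of all tested compounds plus 3 SD, cut at about 20% in these data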;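 also: 0% = DMSO wells given NPY plus isoproterenol and 100% = isoproterenol alone without NPY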
#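 Material: HEK293 cells co-expressing NPY Y1 receptor and cyclic-nucleotide gated channel. Timing: compound incubation 1 h at room temperature, readout 45 min post-stimulation. Signal: fluorescence, membrane potential probe.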
# NPY-Y2 antag = NPY-Y2 (human) receptor antagonism. NPY-Y2 expressing cells, antagonist mode. inhibition, % at 2.7 µM. 0.99% of 140,000 active; in the data active = inhibition above about 17%;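 also: 0% = vehicle with agonist challenge and 100% = reference antagonist with challenge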
# Target sequence (P49146 whole entry, looked up): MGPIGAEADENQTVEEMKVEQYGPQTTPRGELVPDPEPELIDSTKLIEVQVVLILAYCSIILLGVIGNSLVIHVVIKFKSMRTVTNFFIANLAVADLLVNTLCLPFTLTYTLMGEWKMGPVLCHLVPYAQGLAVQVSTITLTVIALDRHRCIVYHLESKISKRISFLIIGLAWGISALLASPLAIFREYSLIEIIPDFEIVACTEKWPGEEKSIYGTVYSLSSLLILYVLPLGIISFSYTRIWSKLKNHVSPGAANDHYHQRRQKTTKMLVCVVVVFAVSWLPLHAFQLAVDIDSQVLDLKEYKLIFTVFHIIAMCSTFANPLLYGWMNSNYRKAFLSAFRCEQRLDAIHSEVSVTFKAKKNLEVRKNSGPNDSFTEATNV
# NPY2 pot ag = human NPY-Y2 potentiation or agonism, primary screen; cells expressing NPY-Y2, potentiator/agonist read-out; P49146; activation, % at 3.6 µM; 0.45% of 220,000 active; in the data active = activation above about 27%;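 also: cells stimulated with NPY near EC25 plus isoproterenol at EC100; 0% = vehicle plus submaximal agonist and 100% = vehicle plus saturating agonist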
# Starred values were filed as active, the others as inactive; . = not tested or not shown.
SMILES,NPY-Y1 PAM-ag,NPY Y1 blocker,NPY-Y2 antag,NPY2 pot ag
Cc1cc(C(=O)CCl)c(C)n1CCc1ccc(Cl)cc1,63*,-4,.,91*
CN1CCN(c2nc(-c3ccco3)cc(C(F)(F)F)n2)CC1,-19,15,7,-15
CCc1cccc2c(C(=O)CN3C(=O)NC(C)(c4cccc5ccccc45)C3=O)c[nH]c12 (stereo not given),43*,-13,.,37*
COc1ccc(NC(=O)CSc2nnc3n2CCCCC3)cc1,15,6,.,-14
CCCCCC(=O)Nc1ccccc1N1CCOCC1,3,-3,0,-2
O=C(OCCN1C(=O)c2cccc3c(N4CCOCC4)ccc(c23)C1=O)c1ccccc1Cl,-39,57*,24*,10
CCN1CCN(CC(O)COCC2COc3ccccc3O2)CC1 (stereo not given),25,-3,.,4
Cc1cc(C(=O)CCl)c(C)n1CCc1ccc(F)cc1,4,-1,.,0
O=C(Cc1ccc([N+](=O)[O-])cc1)Nc1ccc(Cl)cc1,9,-4,.,-3
CCOC(=O)c1c(C)[nH]c(C(=O)N2CCN(c3ccc(OC)cc3)CC2)c1C,1,6,.,-6
CC1CCC(C(C)C)C(OC(=O)Cn2c(-c3ccc(F)cc3)[n+](C)c3ccccc32)C1 (stereo not given),-47,61*,46*,-11
O=C(NCCN1C(=O)S/C(=C\c2cccs2)C1=O)c1ccc(=O)[nH]c1,-9,-1,2,9
COc1ccc(Cc2nnc(NC(=O)CSc3ccc(C)cc3)s2)cc1OC,-10,22*,9,-20
CN(C)S(=O)(=O)c1ccc(C(=O)NCc2nnc(SCC(=O)Nc3ccc(F)cc3)n2-c2ccc(F)cc2)cc1,15,-1,-2,-4
CN(C(=O)c1ccc2c(c1)SC1=NS(=O)(=O)CCN12)C(c1ccccc1)c1ccccc1,-21,37*,22*,-20
COc1ccc(C(=S)N2CCN(c3ccccc3C)CC2)cc1,-6,.,.,-21
CN(C(=O)COC(=O)c1ccccc1C(=O)N1CCN(c2ccccc2)CC1)c1ccccc1,3,-1,.,-6
CCCCN1C(=O)/C(=C/C=C2\Oc3ccccc3N2CC)SC1=S,6,-2,.,-4
C=CC[n+]1ccc(/C=C2\C=Cc3cc(C)ccc3N2CC)c2ccccc21,27,8,.,31*
O=C(CCC1CCCCC1)Nc1c2c(nn1-c1ccc(F)cc1)CS(=O)(=O)C2,-42,57*,30*,-10
COCCCNC(=O)c1c(N)n(/N=C/c2cccs2)c2nc3ccccc3nc12,-2,7,19*,6
CCN(CC1COc2ccccc2O1)C(=S)Nc1ccccc1 (stereo not given),46*,-2,6,-4
CCc1ccc(C(C(=O)NC(C)(C)CC)N(Cc2ccco2)C(=O)Cn2nnc3ccccc32)cc1 (stereo not given),-117,54*,51*,-150
COc1ccccc1CN(C(=O)Cc1cccs1)C(C(=O)NC1CCCC1)c1ccncc1 (stereo not given),-30,45*,19*,-20
COC(=O)c1[nH]c2c(c1C)C(=O)CC(c1ccccc1)C2 (stereo not given),-5,1,3,-23
SMILES,NPY-Y1 PAM-ag,NPY Y1 blocker,NPY-Y2 antag,NPY2 pot ag
Brc1ccc(Cn2c(-c3ccc(Br)o3)nc3ccccc32)o1,-21,29*,29*,-26
CCOCCCNC(=O)C(NC(=O)Cc1cccs1)c1ccc(OC)cc1 (stereo not given),-4,0,.,-14
CCC(c1nnnn1Cc1ccco1)N1CCN(c2cc(Cl)ccc2C)CC1 (stereo not given),-28,27*,28*,-12
COc1ccc(C2=NN(C(C#N)c3ccc(OC)cc3)C(c3ccccc3)C2)cc1 (stereo not given),-6,4,1,-6
O=C(O)CCC(=O)Nc1nc(-c2ccccc2)cs1,-41,12,22*,-14
OC(CNCCNc1ncccc1C(F)(F)F)COc1ccc(F)cc1 (stereo not given),86*,.,.,61*
COc1cnc(SCCC(F)=C(F)F)[nH]c1=O,1,5,.,-6
C/C(=N\Nc1ccc([N+](=O)[O-])cc1)c1ccc(N)cc1,8,0,-3,-12
CC1(C)C(N(O)C(=O)Nc2ccc(Cl)cc2)N(c2ccc(Cl)cc2)C(=O)N1CC(=O)NN (stereo not given),41*,-8,0,43*
COc1ccc(CN(CCN(C)C)Cc2ccccc2)c(OC)c1,-17,23*,20*,-14
COc1ccccc1C(CC(=O)c1ccccc1)CC(=O)c1ccccc1,-18,21*,.,-14
FC(F)(F)COc1nc(N2CCOCC2)nc(N(c2ccccc2)c2ccccc2)n1,-21,21*,20*,-8
Cn1cnnc1SCc1ccccc1Br,108*,-3,-1,80*
COc1cccc(-n2sc3c(c2=S)-c2cc(OC)ccc2NC3(C)C)c1,49*,-5,-3,39*
Cn1c(=O)c([N+](=O)[O-])c(NCc2ccccc2Cl)c2ccccc21,10,.,.,-12
CC(CCc1ccccc1)NCC(O)COc1ccccc1 (stereo not given),104*,-10,.,100*
CCCn1c2c(c(=N)c3c1CCC3)CCC2,-14,.,.,-24
O=C(Cc1ccc(Br)cc1)Nc1ncc([N+](=O)[O-])s1,50*,.,.,62*
COc1ccc(Cc2nc(C(=O)Nc3ccc(Cl)cc3)cs2)cc1,-32,24*,19*,-29
O=C(c1ccccn1)N(Cc1ccco1)C1(C(=O)NC2CCCC2)CCCCC1,0,34*,53*,-7
Cc1ccc(S(=O)(=O)N2CCN(CCO)CC2)cc1-c1nnc2c3ccccc3c(C)nn12,-40,11,57*,-28
Clc1ccccc1-c1ccc(CN2CCN(c3ccccc3)CC2)o1,-58,23*,28*,-26
CCC(CC)NC(=O)c1oc2ccccc2c1COc1ccccc1,-7,32*,26*,1
C/C(=N\NC(=O)CN1CCN(Cc2ccc(C)cc2)CC1)c1ccncc1,14,-3,6,8
CCN(CCN(C)C)C(=O)c1ccc2c(c1NCCO)C(=O)c1ccccc1C2=O,47*,-11,.,40*
SMILES,NPY-Y1 PAM-ag,NPY Y1 blocker,NPY-Y2 antag,NPY2 pot ag
Cc1ccn(C(=O)c2ccc(NC(=O)C3CC3)cc2)n1,-2,4,.,-11
CCC(C)(C(=O)NC1CCCC1)N(Cc1cccs1)C(=O)c1ccccn1 (stereo not given),-18,16,.,-5
Cc1ccc(S(=O)(=O)N2CCN(C(=O)CCC(=O)NCc3ccc(F)cc3)CC2)cc1,6,2,0,14
CC(Sc1ccccc1)C(=O)NN=C1CCN(C)CC1 (stereo not given),-3,3,.,-4
CCCCn1c(SCC(=O)Nc2nccs2)nc2ccccc2c1=O,11,1,1,7
CCN(CC)CCCNC(=O)CSc1nc(C)cc(C)n1,14,9,.,-3

# Screening results: PubChem, The Scripps Research Institute Molecular Screening Center
